Experimental data as given in ChEMBL document CHEMBL1782042, “Efficient microwave-assisted synthesis and antitumor activity of novel 4,4'-methylenebis[2-(3-aryl-4,5-dihydro-1H-pyrazol-5-yl)phenols]” (Eur J Med Chem, 2011).

Experiments:
[1] = test system: SNB-75; assay: Anticancer activity against human SNB75 cells after 48 hrs by sulforhodamine B assay; type: functional; settings: SNB-75, 48 h
Method in brief: (§1)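 NCI 60-cell-line screen, second stage. Five concentration levels (100, 10, 1.0, 0.1 and 0.01 μM), 48 h continuous drug exposure. Cell growth was estimated by sulforhodamine B protein staining. GI50 is the concentration giving a 50% reduction in net protein increase relative to control cells over the drug incubation. Compounds entered this stage after an earlier single-dose screen.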

[2] = test system: HCT-116; assay: Anticancer activity against human HCT116 cells after 48 hrs by sulforhodamine B assay; type: functional; settings: HCT-116, 48 h
Method in brief: (§2)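 NCI 60-cell-line in vitro screen, second stage: five concentration levels (100, 10, 1.0, 0.1 and 0.01 μM) with 48 h continuous drug exposure. Cell growth was estimated by sulforhodamine B protein staining. GI50 is the drug concentration that gives a 50% reduction in net protein increase relative to control cells over the incubation.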

[3] = test system: MDA-MB-468; assay: Anticancer activity against human MDA-MB-468 cells after 48 hrs by sulforhodamine B assay; type: functional; settings: MDA-MB-468, 48 h; method in brief: as §2
[4] = test system: RXF 393; assay: Cytotoxicity against human RXF393 cells; type: cell-based
Method in brief: (§3)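 NCI 60 human tumour cell line screen, second stage at five concentrations (100, 10, 1.0, 0.1 and 0.01 μM). Continuous drug exposure for 48 h, with cell growth estimated by sulforhodamine B protein staining. GI50 is the drug concentration giving a 50% reduction in net protein increase relative to control cells over the incubation.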

[5] = test system: SNB-19; assay: Anticancer activity against human SNB19 cells after 48 hrs by sulforhodamine B assay; type: functional; settings: SNB-19, 48 h; method in brief: as §2
[6] = test system: SNB-19; assay: Cytotoxicity against human SNB19 cells; type: cell-based
Method in brief: (§4)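 NCI 60 human tumour cell line screen; five concentration levels (100, 10, 1.0, 0.1 and 0.01 μM), 48 h continuous drug exposure. Cell growth estimated by sulforhodamine B (SRB) protein staining. GI50 taken as the drug concentration giving a 50% reduction in net protein increase relative to control cells over the incubation.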

[7] = test system: MDA-MB-435; assay: Cytotoxicity against human MDA-MB-435 cells; type: cell-based; method in brief: as §3
[8] = test system: U-251; assay: Anticancer activity against human U251 cells after 48 hrs by sulforhodamine B assay; type: functional; settings: U-251, 48 h; method in brief: as §1
[9] = test system: 786-0; assay: Anticancer activity against human 786-0 cells after 48 hrs by sulforhodamine B assay; type: functional; settings: 786-0, 48 h; method in brief: as §2
[10] = test system: 786-0; assay: Cytotoxicity against human 786-0 cells; type: cell-based; method in brief: as §3
[11] = test system: T47D; assay: Cytotoxicity against human T47D cells; type: cell-based; method in brief: as §4
[12] = test system: HCT-15; assay: Anticancer activity against human HCT15 cells after 48 hrs by sulforhodamine B assay; type: functional; settings: HCT-15, 48 h; method in brief: as §2
[13] = test system: ACHN; assay: Cytotoxicity against human ACHN cells; type: cell-based; method in brief: as §3
[14] = test system: K562; assay: Cytotoxicity against human K562 cells; type: cell-based; method in brief: as §3
[15] = test system: ACHN; assay: Anticancer activity against human ACHN cells after 48 hrs by sulforhodamine B assay; type: functional; method in brief: as §2
[16] = test system: SK-MEL-2; assay: Anticancer activity against human SK-MEL-2 cells after 48 hrs by sulforhodamine B assay; type: functional; settings: SK-MEL-2, 48 h; method in brief: as §2
[17] = test system: A549; assay: Anticancer activity against human A549 cells after 48 hrs by sulforhodamine B assay; type: functional; settings: A549, 48 h; method in brief: as §2
[18] = test system: Hs-578T; assay: Anticancer activity against human Hs578T cells after 48 hrs by sulforhodamine B assay; type: functional; method in brief: as §2
[19] = test system: NCI-H460; assay: Cytotoxicity against human NCI-H460 cells; type: cell-based; method in brief: as §3
[20] = test system: SN12C; assay: Cytotoxicity against human SN12C cells; type: cell-based; method in brief: as §4
[21] = test system: Hs-578T; assay: Cytotoxicity against human Hs578T cells; type: cell-based; method in brief: as §3
[22] = test system: NCI-H226; assay: Cytotoxicity against human NCI-H226 cells; type: cell-based; method in brief: as §3
[23] = test system: HOP-62; assay: Cytotoxicity against human HOP62 cells; type: cell-based; method in brief: as §3
[24] = test system: MDA-MB-435; assay: Anticancer activity against human MDA-MB-435 cells after 48 hrs by sulforhodamine B assay; type: functional; settings: MDA-MB-435, 48 h; method in brief: as §2
[25] = test system: NCI-H522; assay: Cytotoxicity against human NCI-H522 cells; type: cell-based; method in brief: as §3
[26] = test system: NCI-H226; assay: Anticancer activity against human NCI-H226 cells after 48 hrs by sulforhodamine B assay; type: functional; settings: NCI-H226, 48 h; method in brief: as §2
[27] = test system: RPMI-8226; assay: Anticancer activity against human RPMI8226 cells after 48 hrs by sulforhodamine B assay; type: functional; settings: RPMI-8226, 48 h; method in brief: as §2
[28] = test system: SK-MEL-5; assay: Anticancer activity against human SK-MEL-5 cells after 48 hrs by sulforhodamine B assay; type: functional; settings: SK-MEL-5, 48 h; method in brief: as §2
[29] = test system: BT-549; assay: Cytotoxicity against human BT549 cells; type: cell-based; method in brief: as §3
[30] = test system: HCT-15; assay: Cytotoxicity against human HCT15 cells; type: cell-based; method in brief: as §3
[31] = test system: OVCAR-8; assay: Cytotoxicity against human OVCAR8 cells; type: cell-based; method in brief: as §3
[32] = test system: HOP-62; assay: Anticancer activity against human HOP62 cells after 48 hrs by sulforhodamine B assay; type: functional; settings: HOP-62, 48 h; method in brief: as §2
[33] = test system: HCT-116; assay: Cytotoxicity against human HCT116 cells; type: cell-based; method in brief: as §3

Question: `Cc1ccc(C2=NNC(c3cc(Cc4ccc(O)c(C5CC(c6ccc(C)cc6)=NN5)c4)ccc3O)C2)cc1` (stereo not drawn) was tested. Which GI50 [1] did it give?
Answer: 4.98 µM

Question: What about the GI50 [2] of the same molecule?
Answer: 4.11 µM

Question: And the GI50 [3]?
Answer: 2.97 µM

Question: And the LC50 [4]?
Answer: > 100 µM

Question: And the GI50 [5]?
Answer: 6.89 µM

Question: And the LC50 [6]?
Answer: > 100 µM

Question: What about the LC50 [7] of the same molecule?
Answer: > 100 µM

Question: And the GI50 [8]?
Answer: 5.84 µM

Question: And the GI50 [9]?
Answer: 8.39 µM

Question: What about the LC50 [10] of the same molecule?
Answer: > 100 µM

Question: What about the LC50 [11] of the same molecule?
Answer: > 100 µM

Question: And the GI50 [12]?
Answer: 3.64 µM

Question: What about the LC50 [13] of the same molecule?
Answer: > 100 µM

Question: And the LC50 [14]?
Answer: > 100 µM

Question: And the GI50 [15]?
Answer: 5.56 µM

Question: And the GI50 [16]?
Answer: 5.9 µM

Question: And the GI50 [17]?
Answer: 6.84 µM

Question: And the GI50 [18]?
Answer: 5.58 µM

Question: And the LC50 [19]?
Answer: > 100 µM

Question: And the LC50 [20]?
Answer: > 100 µM

Question: And the LC50 [21]?
Answer: > 100 µM

Question: And the LC50 [22]?
Answer: > 100 µM

Question: What about the LC50 [23] of the same molecule?
Answer: > 100 µM

Question: And the GI50 [24]?
Answer: 8.52 µM

Question: What about the LC50 [25] of the same molecule?
Answer: > 100 µM

Question: What about the GI50 [26] of the same molecule?
Answer: 8.28 µM

Question: What about the GI50 [27] of the same molecule?
Answer: 9.89 µM

Question: And the GI50 [28]?
Answer: 1.76 µM

Question: What about the LC50 [29] of the same molecule?
Answer: > 100 µM

Question: And the LC50 [30]?
Answer: > 100 µM

Question: And the LC50 [31]?
Answer: > 100 µM

Question: What about the GI50 [32] of the same molecule?
Answer: 8.64 µM

Question: And the LC50 [33]?
Answer: 55.2 µM
